Data reported in ChEMBL document CHEMBL2203123, “Synthesis and biological evaluation of some hydrazone derivatives as new anticandidal and anticancer agents” (Eur J Med Chem, 2012).
Converted amounts (≈) assume the structure as drawn.

What was measured:
[1] = Genotoxicity against Salmonella typhimurium TA1535/pSK1002 assessed as induction ratio at 5 mg/ml by umuC assay in presence of S9 fraction; assay type: toxicity, organism-based; conditions: salmonella enterica subsp. enterica serovar typhimurium, Salmonella typhimurium TA1535/pSK1002 with S9 fraction
Outline: (§1)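 umuC Easy CS: TA1535/pSK1002 grown overnight in ampicillin TG medium at 37 °C, then exposed 2 h at 37 °C to compounds at 5, 2.5, 1.25, 0.63 mg/mL with or without S9. Diluted into fresh medium for 2 h growth (OD600), then β-galactosidase with ONPG 30 min at 28 °C, OD420. Positive controls 2-aminoanthracene (+S9), […] (−S9).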

NIH3T3 = assay: Cytotoxicity against mouse NIH/3T3 cells after 24 hrs by XTT assay; assay type: cell-based; conditions: NIH3T3, 24 h
Outline: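 Mouse NIH3T3 fibroblasts grown in DMEM with fetal calf serum, penicillin/streptomycin, 37 °C, 5% CO2; 20,000 cells/well, treated after 24 h with 0.00316 µM-10 mM compound for 24 h. Viability via XTT (3 h, OD 480 nm, reference 680 nm); % inhibition computed and IC50 fitted by non-linear regression.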

[2] = Genotoxicity against Salmonella typhimurium TA1535/pSK1002 assessed as induction ratio at 2.5 mg/ml by umuC assay in absence of S9 fraction; assay type: toxicity, organism-based; conditions: salmonella enterica subsp. enterica serovar typhimurium, Salmonella typhimurium TA1535/pSK1002 without S9 fraction; outline: as §1
[3] = Genotoxicity against Salmonella typhimurium TA1535/pSK1002 assessed as induction ratio at 5 mg/ml by umuC assay in absence of S9 fraction; assay type: toxicity, organism-based; conditions: salmonella enterica subsp. enterica serovar typhimurium, Salmonella typhimurium TA1535/pSK1002 without S9 fraction; outline: as §1
Salmonella typhimurium [4] = assay: Genotoxicity against Salmonella typhimurium TA1535/pSK1002 assessed as growth factor ratio at 5 mg/ml by umuC assay in presence of S9 fraction; assay type: toxicity, organism-based; conditions: salmonella enterica subsp. enterica serovar typhimurium; outline: as §1
[5] = Genotoxicity against Salmonella typhimurium TA1535/pSK1002 assessed as induction ratio at 0.63 mg/ml by umuC assay in presence of S9 fraction; assay type: toxicity, organism-based; conditions: salmonella enterica subsp. enterica serovar typhimurium, Salmonella typhimurium TA1535/pSK1002 with S9 fraction; outline: as §1
Salmonella typhimurium [6] = assay: Genotoxicity against Salmonella typhimurium TA1535/pSK1002 assessed as growth factor ratio at 2.5 mg/ml by umuC assay in absence of S9 fraction; assay type: toxicity, organism-based; conditions: salmonella enterica subsp. enterica serovar typhimurium; outline: as §1
Salmonella typhimurium [7] = assay: Genotoxicity against Salmonella typhimurium TA98 assessed as fold increase in revertants at 5 mg/ml after 90 mins by Ames MPF test in presence of S9 fraction relative to baseline; assay type: toxicity, organism-based; conditions: salmonella enterica subsp. enterica serovar typhimurium, s9, 1.5 h
Outline: (§2)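 Ames MPF fluctuation test, TA98 and TA100: overnight cultures reincubated 90 min, then exposed 90 min at 37 °C to compounds at 0.156-5 mg/mL (in DMSO) with or without 4.5% v/v S9; indicator medium added, 48 wells per sample scored yellow after 48 h, triplicate. Fold over baseline = mean positive wells / (mean of DMSO control + 1 SD).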

Salmonella typhimurium [8] = assay: Genotoxicity against Salmonella typhimurium TA100 assessed as fold increase in revertants at 2.5 mg/ml after 90 mins by Ames MPF test in absence of S9 fraction relative to baseline; assay type: toxicity, organism-based; conditions: salmonella enterica subsp. enterica serovar typhimurium, 1.5 h; outline: as §2
Salmonella typhimurium [9] = assay: Genotoxicity against Salmonella typhimurium TA100 assessed as fold increase in revertants at 1.25 mg/ml after 90 mins by Ames MPF test in presence of S9 fraction relative to baseline; assay type: toxicity, organism-based; conditions: salmonella enterica subsp. enterica serovar typhimurium, s9, 1.5 h; outline: as §2
Salmonella typhimurium [10] = assay: Genotoxicity against Salmonella typhimurium TA100 assessed as fold increase in revertants at 5 mg/ml after 90 mins by Ames MPF test in presence of S9 fraction relative to baseline; assay type: toxicity, organism-based; conditions: salmonella enterica subsp. enterica serovar typhimurium, s9, 1.5 h; outline: as §2
Salmonella typhimurium [11] = assay: Genotoxicity against Salmonella typhimurium TA100 assessed as fold increase in revertants at 2.5 mg/ml after 90 mins by Ames MPF test in presence of S9 fraction relative to baseline; assay type: toxicity, organism-based; conditions: salmonella enterica subsp. enterica serovar typhimurium, s9, 1.5 h; outline: as §2
Salmonella typhimurium [12] = assay: Genotoxicity against Salmonella typhimurium TA98 assessed as fold increase in revertants at 0.156 mg/ml after 90 mins by Ames MPF test in presence of S9 fraction relative to baseline; assay type: toxicity, organism-based; conditions: salmonella enterica subsp. enterica serovar typhimurium, s9, 1.5 h; outline: as §2
Salmonella typhimurium [13] = assay: Genotoxicity against Salmonella typhimurium TA98 assessed as fold increase in revertants at 1.25 mg/ml after 90 mins by Ames MPF test in absence of S9 fraction relative to baseline; assay type: toxicity, organism-based; conditions: salmonella enterica subsp. enterica serovar typhimurium, 1.5 h; outline: as §2
Salmonella typhimurium [14] = assay: Genotoxicity against Salmonella typhimurium TA98 assessed as fold increase in revertants at 0.3125 mg/ml after 90 mins by Ames MPF test in absence of S9 fraction relative to baseline; assay type: toxicity, organism-based; conditions: salmonella enterica subsp. enterica serovar typhimurium, 1.5 h; outline: as §2
Candida albicans = assay: Antifungal activity against Candida albicans ATCC 90028 after 24 hrs by microdilution susceptibility assay; assay type: functional; conditions: ATCC 90028, 24 h
Outline: (§3)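 Broth microdilution in Mueller Hinton Broth, compounds from DMSO stocks diluted serially; inocula standardized to 10^6 CFU/mL (McFarland 0.5) from overnight MHB cultures. Plates held 37 °C for 24 h; MIC taken as first well without turbidity, aided by 1% tetrazolium violet added for 3 h at 37 °C. Ketoconazole reference.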

Salmonella typhimurium [15] = assay: Genotoxicity against Salmonella typhimurium TA98 assessed as fold increase in revertants at 0.625 mg/ml after 90 mins by Ames MPF test in presence of S9 fraction relative to baseline; assay type: toxicity, organism-based; conditions: salmonella enterica subsp. enterica serovar typhimurium, s9, 1.5 h; outline: as §2
Salmonella typhimurium [16] = assay: Genotoxicity against Salmonella typhimurium TA100 assessed as fold increase in revertants at 0.625 mg/ml after 90 mins by Ames MPF test in presence of S9 fraction relative to baseline; assay type: toxicity, organism-based; conditions: salmonella enterica subsp. enterica serovar typhimurium, s9, 1.5 h; outline: as §2
Salmonella typhimurium [17] = assay: Genotoxicity against Salmonella typhimurium TA98 assessed as fold increase in revertants at 2.5 mg/ml after 90 mins by Ames MPF test in absence of S9 fraction relative to baseline; assay type: toxicity, organism-based; conditions: salmonella enterica subsp. enterica serovar typhimurium, 1.5 h; outline: as §2
Nakaseomyces glabratus = assay: Antifungal activity against Candida glabrata Osmangazi University clinical isolate after 24 hrs by microdilution susceptibility assay; assay type: functional; outline: as §3
Salmonella typhimurium [18] = assay: Genotoxicity against Salmonella typhimurium TA100 assessed as fold increase in revertants at 0.625 mg/ml after 90 mins by Ames MPF test in absence of S9 fraction relative to baseline; assay type: toxicity, organism-based; conditions: salmonella enterica subsp. enterica serovar typhimurium, 1.5 h; outline: as §2
Salmonella typhimurium [19] = assay: Genotoxicity against Salmonella typhimurium TA1535/pSK1002 assessed as growth factor ratio at 0.63 mg/ml by umuC assay in presence of S9 fraction; assay type: toxicity, organism-based; conditions: salmonella enterica subsp. enterica serovar typhimurium; outline: as §1
[20] = Genotoxicity against Salmonella typhimurium TA1535/pSK1002 assessed as induction ratio at 1.25 mg/ml by umuC assay in absence of S9 fraction; assay type: toxicity, organism-based; conditions: salmonella enterica subsp. enterica serovar typhimurium, Salmonella typhimurium TA1535/pSK1002 without S9 fraction; outline: as §1
Salmonella typhimurium [21] = assay: Genotoxicity against Salmonella typhimurium TA1535/pSK1002 assessed as growth factor ratio at 1.25 mg/ml by umuC assay in absence of S9 fraction; assay type: toxicity, organism-based; conditions: salmonella enterica subsp. enterica serovar typhimurium; outline: as §1
Salmonella typhimurium [22] = assay: Genotoxicity against Salmonella typhimurium TA98 assessed as fold increase in revertants at 0.625 mg/ml after 90 mins by Ames MPF test in absence of S9 fraction relative to baseline; assay type: toxicity, organism-based; conditions: salmonella enterica subsp. enterica serovar typhimurium, 1.5 h; outline: as §2
Salmonella typhimurium [23] = assay: Genotoxicity against Salmonella typhimurium TA98 assessed as fold increase in revertants at 5 mg/ml after 90 mins by Ames MPF test in absence of S9 fraction relative to baseline; assay type: toxicity, organism-based; conditions: salmonella enterica subsp. enterica serovar typhimurium, 1.5 h; outline: as §2
Salmonella typhimurium [24] = assay: Genotoxicity against Salmonella typhimurium TA100 assessed as fold increase in revertants at 5 mg/ml after 90 mins by Ames MPF test in absence of S9 fraction relative to baseline; assay type: toxicity, organism-based; conditions: salmonella enterica subsp. enterica serovar typhimurium, 1.5 h; outline: as §2

SMILES	fold induction at 5 mg/ml [1]	IC50 (NIH3T3)	fold induction at 2.5 mg/ml [2]	fold induction at 5 mg/ml [3]	Ratio (Salmonella typhimurium [4])	fold induction at 0.63 mg/ml [5]	Ratio (Salmonella typhimurium [6])	fold change (FC) (Salmonella typhimurium [7])	fold change (FC) (Salmonella typhimurium [8])	fold change (FC) (Salmonella typhimurium [9])	fold change (FC) (Salmonella typhimurium [10])	fold change (FC) (Salmonella typhimurium [11])	fold change (FC) (Salmonella typhimurium [12])	fold change (FC) (Salmonella typhimurium [13])	fold change (FC) (Salmonella typhimurium [14])	MIC (Candida albicans)	fold change (FC) (Salmonella typhimurium [15])	fold change (FC) (Salmonella typhimurium [16])	fold change (FC) (Salmonella typhimurium [17])	MIC (Nakaseomyces glabratus)	further results
Cn1nnnc1SCC(=O)N/N=C/c1ccccc1[N+](=O)[O-]	1.19	2020 µM	1.63	1.43	0.913	1.23	1.03	1.11	0.67	1.93	1.7	2.2	1	2.78	1.63	62.5 µg/mL (≈ 195 µM)	1.78	1.28	1.96	500 µg/mL (≈ 1560 µM)	fold change (FC) (Salmonella typhimurium [18]): 0.83; Ratio (Salmonella typhimurium [19]): 0.969; fold induction at 1.25 mg/ml [20]: 1.51; Ratio (Salmonella typhimurium [21]): 1.022; fold change (FC) (Salmonella typhimurium [22]): 1.47; fold change (FC) (Salmonella typhimurium [23]): 1.14; fold change (FC) (Salmonella typhimurium [24]): 1.33
CN(C)c1ccc(/C=N/NC(=O)CSc2nnnn2C)cc1	0.379	316 µM	0.88	0.565	2.82	0.704	1.743	0.86	1.14	0.26	0.26	0.15	0.86	0.64	1.27	50 µg/mL (≈ 157 µM)	1	0.18	0	500 µg/mL (≈ 1570 µM)	fold change (FC) (Salmonella typhimurium [18]): 1.38; Ratio (Salmonella typhimurium [19]): 1.268; fold induction at 1.25 mg/ml [20]: 1.13; Ratio (Salmonella typhimurium [21]): 1.191; fold change (FC) (Salmonella typhimurium [22]): 1.59; fold change (FC) (Salmonella typhimurium [23]): 0; fold change (FC) (Salmonella typhimurium [24]): 0.81
